Measured values gathered from unrelated publications.
Protocols differ between the studies behind these lines.
Cell line: MCF-10A
Read-out: cell growth or viability

C[C@H]1O[C@@H](n2cc(F)c(=O)[nH]c2=O)[C@H](O)[C@@H]1O — IC50 (CCK-8; 48 h): 8.51 µM
CCCOc1cccc(-c2cnc3c(n2)CCCC3)c1 — IC50 (48 h): > 50 µM
COc1cccc2c1C(=O)c1c(O)c3c(c(O)c1C2=O)C[C@@](O)(C(=O)CO)C[C@@H]3O[C@H]1C[C@H](N)[C@H](O)[C@H](C)O1 — IC50 (48 h): 2.17 µM
O=C(NC(=S)NCCNC(=S)NC(=O)c1ccc2ccccc2c1)c1ccc2ccccc2c1 — IC50 (48 h): 86.1 µM
C[C@](C#N)(COc1cc(C#N)ccc1C(F)(F)F)NC(=O)c1ccc(SC(F)(F)F)cc1 — IC50 (48 h): ~32.8 µM
CC(C)[C@H](NC(=O)c1cc(Cl)ccc1OCCNC(=O)OC(C)(C)C)C(=O)Nc1ccc([N+](=O)[O-])cc1Cl — IC50 (MTT; 72 h): > 60 µM
CCCc1ccc(-c2cnc3c(n2)CCCC3)cc1 — IC50 (48 h): > 50 µM
CCN(CC)CCNC(=O)c1c(C)[nH]c(/C=C2\C(=O)Nc3ccc(F)cc32)c1C — IC50 (72 h): 4.07 µM
COc1ccc(-c2cnc3c(n2)CCCC3)cc1C#N — IC50 (48 h): > 50 µM
CC(C)C(=O)Nc1ccc([N+](=O)[O-])c(C(F)(F)F)c1 — IC50 (CCK-8; 48 h): 21.4 µM
COc1cccc2c1C(=O)c1c(O)c3c(c(O)c1C2=O)C[C@@](O)(C(=O)CO)C[C@@H]3O[C@H]1C[C@H](N)[C@H](O)[C@H](C)O1 — IC50 (resazurin; 72 h): 0.037 µM
c1ccc2cc(-c3nnc(NC4CCCCC4)[nH]3)ccc2c1 — IC50 (48 h): 86.6 µM
O=C(/C=C/c1ccccc1)c1ccccc1 — IC50 (resazurin; 72 h): 3.15 µM
Cc1cc2ncc(-c3ccccc3)nc2cc1C — IC50 (48 h): > 50 µM
